Calls of active or inactive are those of the source.
Legend:
Rattus norvegicus [1] = experiment: Anticonvulsant activity in ip dosed Sprague-Dawley rat assessed as protection against maximal electroshock-induced seizure after 0.25 hrs; type: functional
Rattus norvegicus [2] = experiment: Anticonvulsant activity in ip dosed Sprague-Dawley rat assessed as protection against subcutaneous pentetrazole-induced seizure after 0.25 hrs; type: functional
Rattus norvegicus [3] = experiment: Protective index, ratio of TD50 for ip dosed Sprague-Dawley rat to ED50 for ip dosed Sprague-Dawley rat assessed as protection against maximal electroshock-induced seizure after 0.5 hrs; type: functional
In short: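 PI = TD50/ED50. Male CF-1 mice or male Sprague–Dawley rats given compound ip as 0.5% methylcellulose suspension. MES: 60 Hz corneal current, 50 mA mice or 150 mA rats, for […] after tetracaine eye drops; protection is abolition of hindlimb tonic extension.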

Rattus norvegicus [4] = experiment: Anticonvulsant activity in Sprague-Dawley rat assessed as protection against pilocarpine-induced convulsive status epilepticus at 65 mg/kg, ip; type: functional, organism-based
In short: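 Male Sprague Dawley rats (150–180 g) dosed ip, pilocarpine 50 mg/kg ip given; compound dosed immediately at first behavioral Stage 3 seizure or 30 min later. Number protected from Racine Stage 3 or greater seizures recorded.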

Mus musculus [5] = experiment: Anticonvulsant activity in CF1 albino mouse temporal lobe epilepsy model at 30 mg/kg, ip; type: functional, organism-based
In short: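 Adult male CF1 mice corneal-kindled to 5 consecutive secondarily generalized seizures (Racine stage 4 or 5). Four fully kindled mice dosed ip and tested 0.5 h later; seizure score below 3 counted protected.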

[6] = Neuroprotective activity in hippocampal slice (unknown origin) assessed as protection against kainic acid-induced cell death using propidium iodide staining; type: functional; conditions: Hippocampus
In short: (§1)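 Organotypic hippocampal slice cultures exposed to NMDA or kainic acid alone or with compound; propidium iodide in all wells; PI fluorescence intensity of slices, proportional to cell death, compared with excitotoxin-only slices; qualitative.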

[7] = Neuroprotective activity in hippocampal slice (unknown origin) assessed as protection against NMDA-induced cell death using propidium iodide staining; type: functional; conditions: Hippocampus; in short: as §1
Histamine H3 receptor = Histamine H3 receptor (Homo sapiens, UniProt Q9Y5N1); experiment: Displacement of [3H]-Nalpha-methylhistamine from human recombinant histamine H3 receptor expressed in HEK293 cells after 90 mins; type: cell-based
Mus musculus [8] = experiment: Anticonvulsant activity in CF1 albino mouse assessed as protection against maximal electroshock-induced seizure at 3 mg/kg, ip after 0.5 hrs; type: functional, organism-based
In short: (§2)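 Male CF-1 mice dosed ip as suspension in 0.5% methylcellulose. Corneal electrodes deliver 60 Hz alternating current, 50 mA for […], after a drop of 0.5% tetracaine HCl in 0.9% NaCl per eye. Protection means abolition of hindlimb tonic extension; scored as protected/tested, or ED50 with 95% confidence interval.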

Mus musculus [9] = experiment: Anticonvulsant activity in CF1 albino mouse assessed as protection against maximal electroshock-induced seizure at 10 mg/kg, ip after 0.5 hrs; type: functional, organism-based; in short: as §2
Mus musculus [10] = experiment: Anticonvulsant activity in CF1 albino mouse assessed as protection against maximal electroshock-induced seizure at 30 mg/kg, ip after 0.5 hrs; type: functional, organism-based; in short: as §2
Mus musculus [11] = experiment: Anticonvulsant activity in CF1 albino mouse assessed as protection against maximal electroshock-induced seizure at 30 mg/kg, ip after 4 hrs; type: functional, organism-based; in short: as §2
Mus musculus [12] = experiment: Anticonvulsant activity in CF1 albino mouse assessed as protection against maximal electroshock-induced seizure at 100 mg/kg, ip after 0.5 hrs; type: functional, organism-based; in short: as §2
Mus musculus [13] = experiment: Anticonvulsant activity in CF1 albino mouse assessed as protection against subcutaneous pentetrazole-induced seizure at 30 mg/kg, ip after 0.5 hrs; type: functional, organism-based
In short: (§3)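 Male CF-1 mice, ip in 0.5% methylcellulose; pentetrazole at CD97 (85 mg/kg) injected subcutaneously in a loose fold of neck skin. Observed 30 min; absence of even a threshold seizure (single clonic spasm lasting at least 5 s) counted as protection. Scored protected/tested, or ED50.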

Mus musculus [14] = experiment: Anticonvulsant activity in CF1 albino mouse assessed as protection against subcutaneous pentetrazole-induced seizure at 30 mg/kg, ip after 4 hrs; type: functional, organism-based; in short: as §3
Mus musculus [15] = experiment: Neurotoxicity in CF1 albino mouse at 3 mg/kg, ip after 0.5 hrs by rotarod test; type: toxicity, organism-based; conditions: in vivo
In short: (§4)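 Rotarod neurotoxicity in male albino CF-1 mice dosed ip with compound suspended in 0.5% methylcellulose. Animal placed on a 1 inch diameter knurled plastic rod rotating at 6 rpm. Neurotoxicity scored when the animal falls off three times within 1 min. Readout is number of animals toxic/number tested at the stated time after dosing. TD50 with 95% confidence interval from the quantitative study.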

Mus musculus [16] = experiment: Neurotoxicity in CF1 albino mouse at 10 mg/kg, ip after 0.5 hrs by rotarod test; type: toxicity, organism-based; conditions: in vivo
In short: (§5)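 Rotarod neurotoxicity in male CF-1 mice dosed ip as 0.5% methylcellulose suspension: mouse placed on 1 inch knurled rod rotating at 6 rpm; toxicity when the animal falls off three times within 1 min, with other signs noted. Scored as toxic/tested at 0.5 h and 4 h.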

Mus musculus [17] = experiment: Neurotoxicity in CF1 albino mouse at 30 mg/kg, ip after 0.5 hrs by rotarod test; type: toxicity, organism-based; conditions: in vivo; in short: as §4
Mus musculus [18] = experiment: Neurotoxicity in CF1 albino mouse at 30 mg/kg, ip after 4 hrs by rotarod test; type: toxicity, organism-based; conditions: in vivo; in short: as §4
Mus musculus [19] = experiment: Neurotoxicity in CF1 albino mouse at 100 mg/kg, ip after 4 hrs by rotarod test; type: toxicity, organism-based; conditions: in vivo; in short: as §4
Mus musculus [20] = experiment: Neurotoxicity in CF1 albino mouse assessed as death at 300 mg/kg, ip after 0.5 hrs by rotarod test; type: toxicity, organism-based; conditions: in vivo
In short: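 Male albino CF-1 mice dosed ip with compound suspended in 0.5% methylcellulose, then placed on a 1-inch knurled plastic rod turning at 6 rpm. A fall three times within 1 min counted as neurotoxicity. Observations were made at 0.5 h and 4 h after dosing. Result given as animals showing toxicity per animals tested, with the kind of toxicity recorded.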

Mus musculus [21] = experiment: Neurotoxicity in CF1 albino mouse at 300 mg/kg, ip after 4 hrs by rotarod test; type: toxicity, organism-based; conditions: in vivo; in short: as §4
Mus musculus [22] = experiment: Neurotoxicity in CF1 albino mouse assessed as unable to grasp rotarod, sedated and myoclonic jerks at 100 mg/kg, ip after 0.5 hrs by rotarod test; type: toxicity, organism-based; conditions: in vivo; in short: as §5
Rattus norvegicus [23] = experiment: Anticonvulsant activity in Sprague-Dawley rat assessed as protection against maximal electroshock-induced seizure at 30 mg/kg, ip after 4 hrs; type: functional, organism-based
Rattus norvegicus [24] = experiment: Neurotoxicity in Sprague-Dawley rat at 30 mg/kg, ip after 0.25 hrs by rotarod test; type: toxicity, organism-based; conditions: in vivo
In short: (§6)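 Male Sprague–Dawley rats given compound ip as a suspension in 0.5% methylcellulose, groups of four. Rotarod: 1 inch knurled rod at 6 rpm; three falls within 1 min counts as neurotoxic. Scored as number toxic/number tested at pretreatment times between 0.25 and 4 h, or at the stated time.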

Rattus norvegicus [25] = experiment: Neurotoxicity in Sprague-Dawley rat at 30 mg/kg, ip after 0.5 hrs by rotarod test; type: toxicity, organism-based; conditions: in vivo; in short: as §6
Rattus norvegicus [26] = experiment: Neurotoxicity in Sprague-Dawley rat at 30 mg/kg, ip after 1 hr by rotarod test; type: toxicity, organism-based; conditions: in vivo; in short: as §6
Rattus norvegicus [27] = experiment: Neurotoxicity in Sprague-Dawley rat at 30 mg/kg, ip after 2 hrs by rotarod test; type: toxicity, organism-based; conditions: in vivo; in short: as §6
Rattus norvegicus [28] = experiment: Neurotoxicity in Sprague-Dawley rat at 30 mg/kg, ip after 4 hrs by rotarod test; type: toxicity, organism-based; conditions: in vivo; in short: as §6
Rattus norvegicus [29] = experiment: Anticonvulsant activity in Sprague-Dawley rat assessed as protection against maximal electroshock-induced seizure at 30 mg/kg, po; type: functional
Mus musculus [30] = experiment: Anticonvulsant activity in CF1 albino mouse assessed as protection against 6 Hz-psychomotor-induced seizure at 50 mg/kg, ip after 0.25 hrs; type: functional, organism-based
In short: (§7)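 Male CF-1 mice, ip suspension in 0.5% methylcellulose. Corneal stimulation 0.2 ms monopolar rectangular pulses at 6 Hz, 32 mA for 3 s via constant-current device; mice without minimal clonic phase seizure counted protected. Groups of four; read at 0.25, 0.5, 1, 2, 4 h; result as protected/tested.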

Mus musculus [31] = experiment: Anticonvulsant activity in CF1 albino mouse assessed as protection against 6 Hz-psychomotor-induced seizure at 50 mg/kg, ip after 1 hr; type: functional, organism-based; in short: as §7
Mus musculus [32] = experiment: Anticonvulsant activity in CF1 albino mouse assessed as protection against 6 Hz-psychomotor-induced seizure at 50 mg/kg, ip after 2 hrs; type: functional, organism-based; in short: as §7
Mus musculus [33] = experiment: Anticonvulsant activity in CF1 albino mouse assessed as protection against 6 Hz-psychomotor-induced seizure at 50 mg/kg, ip after 4 hrs; type: functional, organism-based; in short: as §7
Mus musculus [34] = experiment: Neurotoxicity in CF1 albino mouse at 50 mg/kg, ip after 0.25 hrs by rotarod test; type: toxicity, organism-based; conditions: in vivo; in short: as §4
Mus musculus [35] = experiment: Neurotoxicity in CF1 albino mouse at 50 mg/kg, ip after 0.5 hrs by rotarod test; type: toxicity, organism-based; conditions: in vivo; in short: as §4
Mus musculus [36] = experiment: Neurotoxicity in CF1 albino mouse at 50 mg/kg, ip after 1 hr by rotarod test; type: toxicity, organism-based; conditions: in vivo; in short: as §4
Mus musculus [37] = experiment: Neurotoxicity in CF1 albino mouse at 50 mg/kg, ip after 2 hrs by rotarod test; type: toxicity, organism-based; conditions: in vivo; in short: as §4
Mus musculus [38] = experiment: Neurotoxicity in CF1 albino mouse at 50 mg/kg, ip after 4 hrs by rotarod test; type: toxicity, organism-based; conditions: in vivo; in short: as §4
Mus musculus [39] = experiment: Neurotoxicity in CF1 albino mouse at 45 mg/kg, ip after 0.25 to 0.5 hrs by rotarod test; type: toxicity, organism-based; conditions: in vivo; in short: as §4
Mus musculus [40] = experiment: Neurotoxicity in ip dosed CF1 albino mouse after 0.25 hrs by rotarod test; type: toxicity, organism-based; conditions: in vivo
In short: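 Rotarod neurotoxicity in male albino CF-1 mice dosed ip with compound suspended in 0.5% methylcellulose. Animal placed on a 1 inch diameter knurled plastic rod rotating at 6 rpm. Neurotoxicity scored when the animal falls off three times within 1 min. Readout is number of animals toxic/number tested at the stated time after dosing.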

Sequence of Histamine H3 receptor (Q9Y5N1 whole entry): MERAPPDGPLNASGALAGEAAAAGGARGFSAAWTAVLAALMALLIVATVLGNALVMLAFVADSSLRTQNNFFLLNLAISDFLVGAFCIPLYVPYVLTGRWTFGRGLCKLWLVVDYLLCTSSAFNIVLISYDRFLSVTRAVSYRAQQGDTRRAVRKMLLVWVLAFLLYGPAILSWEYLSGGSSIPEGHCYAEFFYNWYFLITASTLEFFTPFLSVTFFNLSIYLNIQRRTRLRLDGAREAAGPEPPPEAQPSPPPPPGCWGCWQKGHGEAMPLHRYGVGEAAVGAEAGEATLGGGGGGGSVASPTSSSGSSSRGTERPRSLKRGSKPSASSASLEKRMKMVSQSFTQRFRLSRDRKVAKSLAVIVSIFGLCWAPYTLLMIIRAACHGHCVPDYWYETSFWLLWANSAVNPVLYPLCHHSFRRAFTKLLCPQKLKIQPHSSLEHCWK

SMILES: Clc1ccc(OCCCCCCN2CCCCCC2)cc1.O=C(O)C(=O)O
- ED50 (Rattus norvegicus [1]): 14 mg/kg
- ED50 (Rattus norvegicus [2]): > 47 mg/kg
- Ratio TD50/ED50 (Rattus norvegicus [3]): 3.2
- Activity (Rattus norvegicus [4]): Active
- Activity (Mus musculus [5]): inactive
- Activity [6]: inactive
- Activity [7]: inactive
- Ki (Histamine H3 receptor): 237 nM
- Activity (Mus musculus [8]): inactive
- Activity (Mus musculus [9]): inactive
- Activity (Mus musculus [10]): Active
- Activity (Mus musculus [11]): inactive
- Activity (Mus musculus [12]): Active
- Activity (Mus musculus [13]): inactive
- Activity (Mus musculus [14]): inactive
- Activity (Mus musculus [15]): Non-toxic
- Activity (Mus musculus [16]): Non-toxic
- Activity (Mus musculus [17]): Non-toxic
- Activity (Mus musculus [18]): Non-toxic
- Activity (Mus musculus [19]): Non-toxic
- Activity (Mus musculus [20]): Toxic
- Activity (Mus musculus [21]): Non-toxic
- Activity (Mus musculus [22]): Toxic
- Activity (Rattus norvegicus [23]): inactive
- Activity (Rattus norvegicus [24]): Non-toxic
- Activity (Rattus norvegicus [25]): Non-toxic
- Activity (Rattus norvegicus [26]): Non-toxic
- Activity (Rattus norvegicus [27]): Non-toxic
- Activity (Rattus norvegicus [28]): Non-toxic
- Activity (Rattus norvegicus [29]): 25%
- Activity (Mus musculus [30]): inactive
- Activity (Mus musculus [31]): inactive
- Activity (Mus musculus [32]): inactive
- Activity (Mus musculus [33]): inactive
- Activity (Mus musculus [34]): Non-toxic
- Activity (Mus musculus [35]): Non-toxic
- Activity (Mus musculus [36]): Non-toxic
- Activity (Mus musculus [37]): Non-toxic
- Activity (Mus musculus [38]): Non-toxic
- Activity (Mus musculus [39]): Toxic
- TD50 (median neurotoxic dose) (Mus musculus [40]): 36.2 mg/kg

From ChEMBL document CHEMBL3745596, “Chlorophenoxy aminoalkyl derivatives as histamine H(3)R ligands and antiseizure agents” (Bioorg Med Chem, 2016)
